ChEMBL document CHEMBL1240435, “Synthesis of some 3-substituted amino-4,5-tetramethylene thieno[2,3-d][ 1,2,3]-triazin-4(3H)-ones as potential antimicrobial agents” (2010)
≈ marks a conversion by molar mass, not a printed value.

Key:
Staphylococcus aureus [1] = assay: Antibacterial activity against Staphylococcus aureus after 24 hrs by tube dilution method; assay type: functional
[2] = tested on: Staphylococcus epidermidis; assay: Antibacterial activity against Staphylococcus epidermidis after 24 hrs by tube dilution method; assay type: functional
Escherichia coli [3] = assay: Antibacterial activity against Escherichia coli after 24 hrs by tube dilution method; assay type: functional
Salmonella typhi [4] = assay: Antibacterial activity against Salmonella typhi after 24 hrs by tube dilution method; assay type: functional, Salmonella enterica subsp. enterica serovar Typhi; conditions: Salmonella enterica
Aspergillus niger [5] = assay: Antifungal activity against Aspergillus niger after 48 hrs by tube dilution method; assay type: functional
Candida albicans [6] = assay: Antifungal activity against Candida albicans after 48 hrs by tube dilution method; assay type: functional
Cryptococcus neoformans [7] = assay: Antifungal activity against Cryptococcus neoformans after 48 hrs by tube dilution method; assay type: functional
Staphylococcus aureus [8] = assay: Antibacterial activity against Staphylococcus aureus at 50 ug/ml after 24 hrs by agar cup diffusion method; assay type: functional; conditions: read-out: IZ
Method in brief: (§1)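 Compounds dissolved in DMF. A fresh bacterial subculture in isotonic NaCl was mixed into sterile assay medium at 40–45 °C and poured into Petri dishes. Test solution went into marked wells. Plates stood 5 min, were covered for 1 h, then incubated at 37 °C for 24 h. Inhibition zones were measured as the average of three readings.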

[9] = tested on: Staphylococcus epidermidis; assay: Antibacterial activity against Staphylococcus epidermidis at 50 ug/ml after 24 hrs by agar cup diffusion method; assay type: functional; conditions: read-out: IZ; method in brief: as §1
Escherichia coli [10] = assay: Antibacterial activity against Escherichia coli at 50 ug/ml after 24 hrs by agar cup diffusion method; assay type: functional; conditions: read-out: IZ; method in brief: as §1
Salmonella typhi [11] = assay: Antibacterial activity against Salmonella typhi at 50 ug/ml after 24 hrs by agar cup diffusion method; assay type: functional, Salmonella enterica subsp. enterica serovar Typhi; conditions: Salmonella enterica, read-out: IZ
Method in brief: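 Agar cup diffusion against an ATCC or IMTECH standard strain. The test compound is dissolved in DMF. A fresh bacterial subculture in isotonic NaCl is mixed into sterile medium at 40–45 °C and poured into plates. Solution is added to marked wells, left 5 min, then covered 1 h. Plates are incubated at 37 °C for 24 h. The inhibition zone is the mean of three readings, with ampicillin as reference.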

Aspergillus niger [12] = assay: Antifungal activity against Aspergillus niger at 50 ug/ml after 48 hrs by agar cup diffusion method; assay type: functional; conditions: read-out: IZ
Candida albicans [13] = assay: Antifungal activity against Candida albicans at 50 ug/ml after 48 hrs by agar cup diffusion method; assay type: functional; conditions: read-out: IZ
Cryptococcus neoformans [14] = assay: Antifungal activity against Cryptococcus neoformans at 50 ug/ml after 48 hrs by agar cup diffusion method; assay type: functional; conditions: read-out: IZ

Structure (SMILES) | MIC (Staphylococcus aureus [1]) | MIC [2] | MIC (Escherichia coli [3]) | MIC (Salmonella typhi [4]) | MIC (Aspergillus niger [5]) | MIC (Candida albicans [6]) | MIC (Cryptococcus neoformans [7]) | zone of inhibition at 50 µg/mL (Staphylococcus aureus [8]) | zone of inhibition at 50 µg/mL [9] | zone of inhibition at 50 µg/mL (Escherichia coli [10]) | zone of inhibition at 50 µg/mL (Salmonella typhi [11]) | zone of inhibition at 50 µg/mL (Aspergillus niger [12]) | zone of inhibition at 50 µg/mL (Candida albicans [13]) | zone of inhibition at 50 µg/mL (Cryptococcus neoformans [14])
Cc1ccccc1-n1nnc2sc3c(c2c1=O)CCCC3 | 25 µg/mL (≈ 84.1 µM) | 25 µg/mL (≈ 84.1 µM) | 37.5 µg/mL (≈ 126 µM) | 25 µg/mL (≈ 84.1 µM) | 25 µg/mL (≈ 84.1 µM) | 37.5 µg/mL (≈ 126 µM) | 75 µg/mL (≈ 252 µM) | 20 mm | 18 mm | 14 mm | 12 mm | 6 mm | 4 mm | 
O=c1c2c3c(sc2nnn1-c1ccc(Cl)cc1)CCCC3 | 12.5 µg/mL (≈ 39.3 µM) | 12.5 µg/mL (≈ 39.3 µM) | 25 µg/mL (≈ 78.7 µM) | 12.5 µg/mL (≈ 39.3 µM) | 12.5 µg/mL (≈ 39.3 µM) | 25 µg/mL (≈ 78.7 µM) | 37.5 µg/mL (≈ 118 µM) | 34 mm | 32 mm | 26 mm | 26 mm | 16 mm | 10 mm | 10 mm
O=c1c2c3c(sc2nnn1-c1ccccc1Cl)CCCC3 | 12.5 µg/mL (≈ 39.3 µM) | 12.5 µg/mL (≈ 39.3 µM) | 25 µg/mL (≈ 78.7 µM) | 12.5 µg/mL (≈ 39.3 µM) | 12.5 µg/mL (≈ 39.3 µM) | 25 µg/mL (≈ 78.7 µM) | 50 µg/mL (≈ 157 µM) | 30 mm | 30 mm | 24 mm | 20 mm | 14 mm | 8 mm | 9 mm
Cc1cccc(-n2nnc3sc4c(c3c2=O)CCCC4)c1 | 25 µg/mL (≈ 84.1 µM) | 25 µg/mL (≈ 84.1 µM) | 37.5 µg/mL (≈ 126 µM) | 25 µg/mL (≈ 84.1 µM) | 25 µg/mL (≈ 84.1 µM) | 37.5 µg/mL (≈ 126 µM) | 75 µg/mL (≈ 252 µM) | 24 mm | 20 mm | 14 mm | 14 mm | 8 mm | 4 mm | 6 mm
O=c1c2c3c(sc2nnn1-c1ccccc1)CCCC3 | 25 µg/mL (≈ 88.2 µM) | 25 µg/mL (≈ 88.2 µM) | 37.5 µg/mL (≈ 132 µM) | 37.5 µg/mL (≈ 132 µM) | 37.5 µg/mL (≈ 132 µM) | 50 µg/mL (≈ 176 µM) | 125 µg/mL (≈ 441 µM) | 20 mm | 17 mm | 12 mm | 12 mm | 6 mm | 4 mm | 
Clc1ccc(COC(Cn2ccnc2)c2ccc(Cl)cc2Cl)c(Cl)c1.O=[N+]([O-])O (stereo not drawn) [MICONAZOLE NITRATE] |  |  |  |  | 10 µg/mL | 12.5 µg/mL | 20 µg/mL |  |  |  |  | 16 mm | 12 mm | 14 mm
O=c1c2c3c(sc2nnn1-c1ccc(F)cc1)CCCC3 | 6.75 µg/mL (≈ 22.4 µM) | 6.75 µg/mL (≈ 22.4 µM) | 12.5 µg/mL (≈ 41.5 µM) | 12.5 µg/mL (≈ 41.5 µM) | 12.5 µg/mL (≈ 41.5 µM) | 37.5 µg/mL (≈ 124 µM) | 75 µg/mL (≈ 249 µM) | 32 mm | 32 mm | 26 mm | 24 mm | 10 mm | 8 mm | 8 mm
O=c1c2c3c(sc2nnn1-c1cccc(Cl)c1)CCCC3 | 12.5 µg/mL (≈ 39.3 µM) | 12.5 µg/mL (≈ 39.3 µM) | 25 µg/mL (≈ 78.7 µM) | 12.5 µg/mL (≈ 39.3 µM) | 12.5 µg/mL (≈ 39.3 µM) | 25 µg/mL (≈ 78.7 µM) | 50 µg/mL (≈ 157 µM) | 32 mm | 30 mm | 26 mm | 24 mm | 13 mm | 8 mm | 8 mm
Cn1nnc2sc3c(c2c1=O)CCCC3 | 37.5 µg/mL (≈ 169 µM) | 37.5 µg/mL (≈ 169 µM) | 50 µg/mL (≈ 226 µM) | 37.5 µg/mL (≈ 169 µM) | 37.5 µg/mL (≈ 169 µM) | 50 µg/mL (≈ 226 µM) | 125 µg/mL (≈ 565 µM) | 16 mm | 18 mm | 12 mm | 14 mm | 6 mm | 4 mm | 
CCn1nnc2sc3c(c2c1=O)CCCC3 | 37.5 µg/mL (≈ 159 µM) | 37.5 µg/mL (≈ 159 µM) | 50 µg/mL (≈ 212 µM) | 37.5 µg/mL (≈ 159 µM) | 37.5 µg/mL (≈ 159 µM) | 50 µg/mL (≈ 212 µM) | 125 µg/mL (≈ 531 µM) | 18 mm | 16 mm | 16 mm | 16 mm | 6 mm | 5 mm | 
CC1(C)S[C@@H]2[C@H](NC(=O)[C@H](N)c3ccccc3)C(=O)N2[C@H]1C(=O)O [AMPICILLIN] | 0.5 µg/mL (≈ 1.43 µM) | 1.56 µg/mL (≈ 4.46 µM) | 4 µg/mL (≈ 11.4 µM) | 6.25 µg/mL (≈ 17.9 µM) |  |  |  | 40 mm | 36 mm | 28 mm | 26 mm |  |  | 
O=c1c2c3c(sc2nnn1-c1ccc(F)c(Cl)c1)CCCC3 | 12.5 µg/mL (≈ 37.2 µM) | 12.5 µg/mL (≈ 37.2 µM) | 25 µg/mL (≈ 74.5 µM) | 12.5 µg/mL (≈ 37.2 µM) | 25 µg/mL (≈ 74.5 µM) | 37.5 µg/mL (≈ 112 µM) | 50 µg/mL (≈ 149 µM) | 26 mm | 24 mm | 24 mm | 20 mm | 10 mm | 7 mm | 8 mm
O=c1[nH]nnc2sc3c(c12)CCCC3 | 37.5 µg/mL (≈ 181 µM) | 37.5 µg/mL (≈ 181 µM) | 50 µg/mL (≈ 241 µM) | 37.5 µg/mL (≈ 181 µM) | 37.5 µg/mL (≈ 181 µM) | 50 µg/mL (≈ 241 µM) | 125 µg/mL (≈ 603 µM) |  |  |  |  | 4 mm | 3 mm | 
Cc1ccc(-n2nnc3sc4c(c3c2=O)CCCC4)cc1 | 25 µg/mL (≈ 84.1 µM) | 25 µg/mL (≈ 84.1 µM) | 37.5 µg/mL (≈ 126 µM) | 25 µg/mL (≈ 84.1 µM) | 25 µg/mL (≈ 84.1 µM) | 37.5 µg/mL (≈ 126 µM) | 75 µg/mL (≈ 252 µM) | 28 mm | 28 mm | 20 mm | 18 mm | 8 mm | 5 mm | 5 mm
